Screening data (PubChem)
This is a sample that favours compounds with a hit; in the whole collection about 4% have one here.
MDM2 E3 inh – inhibitors of human Mdm2 E3 ubiquitin ligase; AID 1230; signal enhancement, % at 5 µM; 210,000 tested, 0.11% active; Q00987; cell-based MDM2 ubiquitination luciferase reporter, 2 h; 0 = plate control, 100 = twice control, blank-subtracted;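 active = signal enhancement of 30% or more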;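 note: luminescence tracks abundance of the self-degrading MDM2-luciferase fusion protein; higher signal means inhibition of MDM2 E3 ligase activity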
Target sequence (Q00987 whole entry, looked up, the tested form may be a part): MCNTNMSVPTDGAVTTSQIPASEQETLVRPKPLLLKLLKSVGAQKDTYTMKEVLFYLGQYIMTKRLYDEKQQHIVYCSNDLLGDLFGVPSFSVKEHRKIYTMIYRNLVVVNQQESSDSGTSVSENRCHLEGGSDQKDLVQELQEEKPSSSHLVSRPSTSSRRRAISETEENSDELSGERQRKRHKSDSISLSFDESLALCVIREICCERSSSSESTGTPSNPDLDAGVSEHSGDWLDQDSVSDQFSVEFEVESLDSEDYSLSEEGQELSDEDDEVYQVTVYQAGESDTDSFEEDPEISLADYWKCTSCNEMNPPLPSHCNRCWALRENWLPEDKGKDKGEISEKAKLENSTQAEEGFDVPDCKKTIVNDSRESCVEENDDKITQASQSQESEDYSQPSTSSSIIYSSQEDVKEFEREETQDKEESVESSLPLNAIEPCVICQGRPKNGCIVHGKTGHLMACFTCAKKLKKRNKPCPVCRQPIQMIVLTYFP
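Material: Stable MDM2–luciferase fusion reporter cells | Amount: 2000 cells seeded into each well | Dosing: One concentration, 5 µM, with 0.2% DMSO | Incubation: 4 h cell settling then 2 h compound exposure, 37 °C | Measured by: Luciferase luminescence | Read-out basis: % enhancement relative to plate controls after blank subtraction | Benchmarks: Control and blank well means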
RAM inhibit – blocks the yeast RAM network. inhibition, % at 50 µM. S. cerevisiae dse1pr::URA3 reporter, 5-FOA growth OD615, 2 d; analog-sensitive cbk1-as2 kinase mutant strain. 190,000 tested, 1.8% active;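 active = inhibition above a set limit, 3 SD over mean compound inhibition, cut at about 8.4% in these data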;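 note: 0% = DMSO-only wells with no growth and 100% = 10 µM 1-NA-PP1 full growth; inhibition rescues growth on 5-FOA so higher OD means more RAM inhibition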
Yeast growth inh – chemicals that inhibit yeast BB579 growth in restrictive medium (lifespan-shortening candidates); S. cerevisiae BB579 growth, OD615, 48 h; inhibition, % at 10 µM; 140,000 tested, 0.51% active; AID 804;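 active = inhibition above a set limit, 3 SD over the mean compound inhibition, cut at about 44% in these data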
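Material: Saccharomyces cerevisiae DeaD strain BB579, replicative lifespan model yeast; buffer or medium: CSMM-D restrictive synthetic medium containing dextrose (glucose); compound: 10 µM single dose, DMSO 0.25%; timing: 48 h compound exposure at 30 °C after 4 h preincubation; signal: turbidity as optical density at 615 nm; benchmarks: positive control amphotericin B 10 µg/mL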
Yeast lifespan up – extends the lifespan of yeast | S. cerevisiae growth with nicotinamide, OD615; deaD strain in restrictive glucose medium | AID 775 | 130,000 tested, 0.68% active | inhibition of the nicotinamide effect, % at 10 µM;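 active = inhibition above a set limit, placed 3 SD over the median of all compounds, cut at about 26% in these data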;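 note: 0% = nicotinamide-treated wells and 100% = cells grown without nicotinamide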
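Buffer or medium: CSMM-D glucose medium, restrictive; test system: modified budding yeast, DeaD strain; compound: single dose 10 µM compound, 0.25% DMSO; schedule: culture preincubation 4 h, compound exposure 48 h, both 30 °C; detection: optical density (absorbance) at 615 nm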
Insulin prom inh – TRM-6 insulin promoter activity inhibition; TRM-6 cells, insulin promoter-eGFP reporter, imaging; reporter expression induced with tamoxifen; inhibition, % at 2 µM; 130,000 tested, 0.9% active; AID 1273;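 active = inhibition above the mean plus 3 SD, with well images judged a real hit on visual review, cut at about 60% in these data, passing the limit was not always enough; inconclusive = inhibition over the cutoff but images rejected on review; inactive = inhibition not above the cutoff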
Measles CPE – protection of cells from measles virus. AID 841. Measles virus-infected cells, CPE protection, absorbance. protection (pct of control), % at 4 µM. 140,000 tested, 1.5% active; in the data active = protection mostly above about 24%, no sharp cut-off; inactive = mostly below about 26%
* hit, by the source's call; u = inconclusive; x = no result shown.

SMILES	MDM2 E3 inh	RAM inhibit	Yeast growth inh	Yeast lifespan up	Insulin prom inh	Measles CPE
COc1cc(-c2nnc(CSc3nnc(Nc4ccc(Oc5ccccc5)cc4)s3)o2)cc(OC)c1OC	-22	4	-11	-3	x	30
Cc1ccn2cc(CNS(=O)(=O)c3ccc(Cl)s3)nc2c1	-5	2	-12	-11	x	29*
COc1ccc(-c2nc3oc4cc(OC)ccc4c(=O)c3c(=O)n2Cc2ccco2)cc1	-14	-1	-13	27*	0	8
O=S(=O)(c1ccccc1)N(Cc1nc(-c2ccccc2)no1)C1CCCCC1	-4	9.2*	-54	-4	-26	x
Cc1cc(C)c2c(=O)[nH]c(=O)n(Cc3ccccc3)c2n1	-9	3	-33	-5	-79	10
COc1cc(OC)cc(-c2nn[nH]n2)c1	3	1	-20	-1	3	5
CCc1ccc(N(CC(=O)NC2CCCC2)S(=O)(=O)c2c(C)noc2C)cc1	-6	9.0*	-99	0	x	17
CC(=O)Nc1ccc(S(=O)(=O)NC(CC(=O)NCCCN2CCOCC2)C(C)C)cc1 (stereo not drawn)	13	1	-27	-13	x	3
CN(C)S(=O)(=O)Nc1cc(F)cc(F)c1	-6	0	x	x	22	x
c1ccc(-c2ccc(-c3ccccn3)s2)nc1	-5	x	x	x	x	x
O=C(CN1CCCCC1)NNc1nc(-c2ccccc2)c2cc(Br)ccc2n1	-2	x	x	x	x	x
Cc1cc(=O)oc2cc(OCCSc3nnc(-c4ccccc4)o3)ccc12	-7	11*	-7	-3	6	10
C=CCSc1ncc(C(=O)OCC)c(N)n1	4	0	x	x	100*	x
O=[N+]([O-])c1cccc2ccc(/C=C/c3ccc(C(F)(F)F)cc3)nc12	-10	10*	-29	-5	x	20
O=C(O)C1=C[C@H](c2ccc(F)cc2)C[C@H](OCCCCO)O1	-6	x	x	x	x	x
CCOC(=O)c1nn(-c2cccc(C)c2)c2nnc(Cc3ccc(C)cc3)c(=O)n12	2	3	-28	26	-5	9
O=S1(=O)C=C(Sc2nc3ccccc3s2)c2ccccc21	52*	2	-11	69*	x	2
Cc1nccn1-c1ccc(C(F)(F)F)cc1NC=O	-8	2	-80	3	-15	3
Cc1cc2nc(C)c3c(n2n1)CCC3	-1	-1	x	x	x	x
O=C(c1cccc(COc2ccc(Cl)cc2Cl)c1)N1CCN(c2ccccn2)CC1	-49	1	-37	-13	31	8
O=C(COC(=O)c1ccc(O)cc1)Nc1ccccc1[N+](=O)[O-]	-3	4	x	x	x	x
Cc1ccc(SCCNC(=O)/C=C/c2cccc([N+](=O)[O-])c2)cc1	x	9.7*	-24	-5	19	11
CC1CN(C(=O)COC(=O)c2cccs2)CC(C)O1 (stereo not drawn)	-6	-1	-20	0	x	36*
COc1ccc(NC(=O)c2ccc(C(=O)c3ccccc3)o2)cc1	-1	3	9	-27	90*	4
COc1cc(OC)c(-c2nc3c[n+](CC(=O)c4ccccc4)ccc3n2C)cc1OC	-7	2	-5	-1	-19	38*
SMILES	MDM2 E3 inh	RAM inhibit	Yeast growth inh	Yeast lifespan up	Insulin prom inh	Measles CPE
CCCCc1ccc(NC(=S)NCc2ccc(OC)cc2)cc1	-15	7	x	x	12	x
CCOc1ccc(NC(=O)CSc2nnc(-c3ccccn3)n2C)cc1	-20	4	2	-29	-26	55*
CN(C(=O)c1cccc(COc2ccc(Cl)cc2Cl)c1)c1ccccc1	46*	4	-29	1	-50	8
CCOc1cc(C(=O)N(C)Cc2cc3ccccc3[nH]c2=O)cc(OCC)c1OCC	-1	8.8*	-10	-9	-16	64*
Cc1cc(C)nc(N(C#N)CN2C(=O)c3ccccc3C2=O)n1	-13	2	-88	-3	x	10
Cc1ccc(N2NC(C)(c3cccs3)NC2=S)cc1 (stereo not drawn)	-3	-1	98*	-10	0	26
O=C(CSc1nc2ccc(Cl)cc2[nH]1)NCCc1ccc(Cl)cc1	-8	6	-34	7	8	4
CCOc1ccccc1CNC(=O)c1cc2occc2n1C	-25	2	-27	-8	20	12
CCC(C(=O)OCC(=O)Nc1cccc(OC)c1)c1ccccc1 (stereo not drawn)	-7	3	x	x	73*	x
CCOC(=O)C1ON2CCCCC2C1(O)C(F)(F)F (stereo not drawn)	-1	2	x	x	x	x
CCCCCc1c(C)nc(N2CCc3ccccc32)[nH]c1=O	1	9.9*	-46	4	22	7
CCC(=O)Oc1c(S(=O)(=O)c2ccc(C)cc2)c(C)nn1C(C)(C)C	1	1	-29	1	x	5
CCSc1ncc(/C=N/Nc2ccc(Cl)cc2)n1C	-12	-1	95*	-9	12	0
Cc1nn2c(nc1=O)SCC(c1ccccc1)=N2	11	1	-76	-11	82*	5
O=C(O)C1C2C=CC(O2)C1C(=O)NC1CCCc2ccccc21 (stereo not drawn)	-17	0	77*	-12	-55	9
COC(=O)c1ccc(CC(=O)c2nc3ccccc3s2)cc1	-20	2	-17	-3	x	12
Cc1[nH]nc(-c2ccc(O)cc2O)c1-c1ccc(Cl)cc1	-24	-1	28	-33	3	4
CCn1cc(C(=O)NCc2ccc3c(c2)OCO3)c(=O)c2cc(S(=O)(=O)N(C)C)ccc21	-9	3	-8	-2	0	4
CCN(CC)c1ccc(/C=C2\NC(=O)NC2=O)cc1	x	1	-4	-6	-21	14
Cc1cccc(N/C(N)=N/c2nc(C(F)(F)F)cc(=O)[nH]2)c1C	-1	3	-43	3	42	5
CCOC(=O)c1sc(=S)sc1SCc1cccc(C(F)(F)F)c1	-7	8.9*	-51	0	-24	11
COc1cccc(/C=C/C(=O)c2ccc[nH]2)c1	-9	-1	-79	-17	7	11
Cc1cccc2cc(C#N)c(NCCNC(=O)COc3ccccc3)nc12	1	10*	x	x	x	x
CCN(CC)c1ccc(Nc2nc(N3CCOCC3)c3ccccc3n2)cc1	-24	3	-33	-16	7	6
O=S(=O)(NC1CC1)c1ccc(S(=O)(=O)N2CCc3ccccc32)cc1	-8	3	-18	8	x	44*
Cc1ccc(N=C2S/C(=C\c3cn(CC(=O)O)c4ccccc34)C(=O)N2C)cc1	13	6	-17	4	x	6
CCOc1ccc2[nH]c(=O)c(CN(CC3CCCN3CC)C(=O)NCc3ccccc3)cc2c1 (stereo not drawn)	-21	1	-12	-22	-72	25*
